Converted amounts (≈) assume the structure as drawn.
What was measured:
[1] = Intrinsic clearance in mouse liver microsomes at 0.5 uM preincubated with NADPH and measured up to 30 mins by LC-MS/MS analysis; assay type: ADME, microsome
[2] = test system: Mycobacterium tuberculosis; experiment: Antimycobacterial activity against Mycobacterium tuberculosis H37Rv ATCC 25618 assessed as reduction in cell viability after 7 days by bacTiter-Glo assay; assay type: functional; conditions: H37Rv ATCC 25618, 168 h
Mus musculus [3] = experiment: Oral bioavailability in C57BL/6 mouse at 49.2 mg/kg via gavage by LC-MS/MS analysis; assay type: ADME, organism-based; conditions: in vivo
physchem = conditions: buffer, pH 7.4
[4] = Volume of distribution at steady state in C57BL/6 mouse at 4 mg/kg, iv by LC-MS/MS analysis; assay type: ADME, organism-based; conditions: in vivo, read-out: Vdss
Outline: (§1)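 Female C57BL/6 mice (18−20 g), single intravenous dose in 5% DMSO/20% Encapsin. Tail-vein whole blood (25 μL) was taken from each mouse (n = 5) at 5, 15 and 30 min and 1, 2, 4 and 8 h postdose, and compound concentration was measured in peripheral whole blood.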

[5] = Cmax in C57BL/6 mouse at 49.2 mg/kg, po via gavage by LC-MS/MS analysis; assay type: ADME, organism-based; set-up: dose 49.2 mg/kg, route oral; conditions: in vivo
[6] = test system: Mycobacterium tuberculosis; experiment: Antimycobacterial activity against Mycobacterium tuberculosis H37Rv ATCC 25618 after 6 days by resazurin-based assay; assay type: functional; conditions: H37Rv ATCC 25618, 144 h
[7] = test system: Mycobacterium tuberculosis; experiment: Antimycobacterial activity against Mycobacterium tuberculosis clinical isolates after 6 days by resazurin-based assay; assay type: functional; conditions: 144 h
[8] = Intrinsic clearance in human liver microsomes at 0.5 uM preincubated with NADPH and measured up to 30 mins by LC-MS/MS analysis; assay type: ADME, microsome
[9] = Half life in C57BL/6 mouse at 4 mg/kg, iv by LC-MS/MS analysis; assay type: ADME, organism-based; conditions: in vivo; outline: as §1
[10] = Cytotoxicity against human HepG2 cells after 48 hrs by cellTiter-Glo assay; assay type: cell-based; conditions: read-out: TC50
Mus musculus [11] = experiment: AUC in C57BL/6 mouse at 49.2 mg/kg, po via gavage by LC-MS/MS analysis; assay type: ADME, organism-based; conditions: in vivo
HepG2 [12] = experiment: Cytotoxicity against human HepG2 cells assessed as effect on mitochondrial membrane potential after 48 hrs by TMRM-staining based cell health assay; assay type: ADME; conditions: HepG2, 48 h
HepG2 [13] = experiment: cells; assay type: ADME, cell-based; conditions: Homo sapiens, HepG2, 48 h
[14] = Cardiotoxicity in New Zealand white perfused rabbit heart left ventricular wedge assessed as prolongation of QT interval at 10 uM by electrophysiology assay; assay type: toxicity, tissue-based, Oryctolagus cuniculus, Heart left ventricle
[15] = Cardiotoxicity in New Zealand white perfused rabbit heart left ventricular wedge assessed as prolongation of QRS interval time at 30 uM by electrophysiology assay relative to control; assay type: toxicity, tissue-based, Oryctolagus cuniculus, Heart left ventricle
[16] = Cardiotoxicity in New Zealand white perfused rabbit heart left ventricular wedge assessed as drug concentration causing prolongation of Tp-e interval time by electrophysiology assay; assay type: toxicity, tissue-based, Oryctolagus cuniculus, Heart left ventricle
[17] = Cardiotoxicity in New Zealand white perfused rabbit heart left ventricular wedge assessed as prolongation of Tp-e interval time at 10 uM by electrophysiology assay relative to control; assay type: toxicity, tissue-based, Oryctolagus cuniculus, Heart left ventricle
[18] = Cmax in C57BL/6 mouse at 44 mg/kg, po via gavage by LC-MS/MS analysis; assay type: ADME, organism-based; set-up: dose 44 mg/kg, route oral; conditions: in vivo
[19] = Volume of distribution at steady state in C57BL/6 mouse at […], iv by LC-MS/MS analysis; assay type: ADME, organism-based; conditions: in vivo, read-out: Vdss
[20] = AUC in C57BL/6 mouse at 44 mg/kg, po via gavage by LC-MS/MS analysis; assay type: ADME, organism-based; conditions: in vivo
Mus musculus [21] = experiment: Toxicity in Mycobacterium tuberculosis H37Rv infected C57BL/6 mouse assessed as drug tolerability at >50 mg/kg, po administered once daily for 8 days starting following day after infection and measured at 24 hrs post last dose; assay type: organism-based; conditions: in vivo
[22] = Oral bioavailability in C57BL/6 mouse at 44 mg/kg via gavage by LC-MS/MS analysis; assay type: ADME, organism-based; conditions: in vivo
[23] = Half life in C57BL/6 mouse at […], iv by LC-MS/MS analysis; assay type: ADME, organism-based; conditions: in vivo
[24] = Clearance in C57BL/6 mouse at […], iv by LC-MS/MS analysis; assay type: ADME, organism-based; conditions: in vivo
[25] = test system: Mycobacterium tuberculosis; experiment: Antibacterial activity against Mycobacterium tuberculosis H37Rv infected in C57BL/6 mouse assessed as reduction in colony forming units administered orally once daily for 8 days starting following day after infection and measured at 24 hrs post last dose relative to untreated control; assay type: functional
Outline: (§2)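 Female C57BL/6 mice, 8−10 weeks old, infected intratracheally with 100 000 CFU of H37Rv. Oral dosing once daily for 8 days began 1 day post-infection. Lungs were harvested 24 h after the last dose, homogenised and plated on 7H11 with 10% OADC and 0.4% charcoal for 18 days at 37 °C. Log10 CFU was fitted to a sigmoidal dose-response curve, and ED99 was defined as a 2-log CFU drop versus untreated.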

[26] = test system: Mycobacterium tuberculosis; experiment: Antibacterial activity against Mycobacterium tuberculosis H37Rv infected in C57BL/6 mouse assessed as efficacious dose casing 2 log reduction in colony forming units administered orally once daily for 8 days starting following day after infection and measured at 24 hrs post last dose; assay type: functional; conditions: po; outline: as §2

Q: Which CLH [1] does the source give for `c1cc2c(s1)CCOC21CCN(Cc2ccc3c(c2)OCCO3)CC1` here?
A: The CLH was greater than 30 mL/min/g.

Q: And the MIC80 [2]?
A: The MIC80 was 0.25 µM (≈ 0.0894 µg/mL).

Q: And the F (Mus musculus [3])?
A: Its F is 14.6%.

Q: And the solubility kinetic at 1 h (physchem)?
A: Its solubility kinetic at 1 h is 266 µM (≈ 95.1 µg/mL).

Q: And the Vd [4]?
A: The Vd was 7.4 L/kg.

Q: And the Cmax [5]?
A: The Cmax was 470 ng/mL.

Q: What about the MIC90 [6] of the same compound?
A: The MIC90 was 0.3 µM (≈ 0.107 µg/mL).

Q: And the MIC90 [7]?
A: The MIC90 was 0.6 µM (≈ 0.214 µg/mL).

Q: And the CLH [8]?
A: Its CLH is 25 mL/min/g.

Q: What about the half-life [9] of the same compound?
A: Its half-life is 0.7 h.

Q: And the CC50 at 48 h [10]?
A: Its CC50 at 48 h is 36 µM.

Q: And the AUC (Mus musculus [11])?
A: Its AUC is 1780 ng·h/mL.

Q: Which CLH [1] does the source give for `CC(C)(C)c1ccc(CN2CCC3(CCCCO3)CC2)cc1` here?
A: Its CLH is 18.1 mL/min/g.

Q: What about the IC50 (HepG2 [12]) of the same compound?
A: Its IC50 is 135 µM.

Q: And the IC50 (HepG2 [13])?
A: Its IC50 is 129 µM.

Q: What about the Activity [14] of the same compound?
A: Its Activity is 12.2%.

Q: And the MIC90 [6]?
A: Its MIC90 is 0.21 µM (≈ 0.0633 µg/mL).

Q: What about the CLH [8] of the same compound?
A: Its CLH is 3.2 mL/min/g.

Q: And the Activity [15]?
A: The Activity was 25.4%.

Q: And the Activity [16]?
A: Its Activity is 10 µM.

Q: What about the Activity [17] of the same compound?
A: The Activity was 44.4%.

Q: With `FC(F)(F)Oc1ccc(Oc2ccc(N3CCC4(CC3)OCCc3sccc34)cc2)cc1` as the compound, how does the CLH [1] read?
A: Its CLH is 1.2 mL/min/g.

Q: And the IC50 (HepG2 [13])?
A: The IC50 was 11 µM.

Q: And the MIC90 [6]?
A: Its MIC90 is 0.06 µM (≈ 0.0277 µg/mL).

Q: What about the Cmax [18] of the same compound?
A: Its Cmax is 1270 ng/mL.

Q: And the CLH [8]?
A: Its CLH is 0.6 mL/min/g.

Q: What about the Vd [19] of the same compound?
A: Its Vd is 10.4 L/kg.

Q: And the AUC [20]?
A: Its AUC is 8740 ng·h/mL.

Q: What about the Activity (Mus musculus [21]) of the same compound?
A: The Activity was “Non-Toxic”.

Q: What about the bioavailability [22] of the same compound?
A: The bioavailability was 42.6%.

Q: What about the half-life [23] of the same compound?
A: Its half-life is 3.2 h.

Q: And the clearance [24]?
A: The clearance was 36.3 mL/min/kg.

Q: And the Activity [25]?
A: Its Activity is 4.2 log10CFU.

Q: What about the ED99 [26] of the same compound?
A: The ED99 was 11.6 mg/kg.

Source: ChEMBL document CHEMBL4257587 (J Med Chem, 2018)
